Screening data: PubChem, Broad Institute
DENV2 CPE: inhibitors of DENV2 cytopathic effect; 1.7% of 350,000 active; CPE inhibition, % at 9.99 µM; DENV2-infected cells, cytopathic effect rescue, plate reader; in the data active = CPE inhibition above about 20%, passing the limit was not always enough; tested in BHK-21 cells;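 note: 0% = median of neutral control wells and 100% = median of positive control wells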
C2C12 statin: protects C2C12 myotubes from simvastatin toxicity. rescue of ATP level, % at 7.49 µM. ATP luminescence, 48 h; scaled: DMSO 0, geranylgeraniol control 100. 0.78% of 330,000 active;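 active = mean ATP rescue above about 67%, or every replicate alone reaching that limit, limit read from the data, passing the limit was not always enough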;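 note: myotubes were challenged with 10 µM simvastatin during compound exposure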
E-sel inducer: E-selectin induction on HUVECs | P16581 | HUVEC E-selectin immunofluorescence imaging; normalized: neutral wells 0, TNF-alpha wells 100 | activation, % at 7.58 µM | 0.37% of 260,000 active;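 active = mean E-selectin-positive cell signal at least 10% of the positive control, reached in at least 60% of replicates, without over 20% cell loss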
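Material: HUVEC primary endothelial cells; Amount: 3,000 cells per well; Dosing: single concentration; Medium: EGM-2 growth medium on 0.1% gelatin-coated wells; Read-out basis: percent E-selectin-positive cells; Signal: immunofluorescence imaging; Control set: TNF-alpha, DMSO.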
Numbers without * were called inactive; ? = inconclusive; nt = no result given; ! = a repeat was not active. Most compounds without a hit are left out; they make up all but 2.2% or so of the library.

SMILES	DENV2 CPE	C2C12 statin	E-sel inducer
COc1cc(CN(C)Cc2cccc3ccccc23)cc([N+](=O)[O-])c1O	42*	12	0
CCNC(=O)[C@@H]1[C@@H](CO)[C@@H]2Cn3c(ccc(-c4ccccc4F)c3=O)[C@H]1N2C(=O)CC	?	-8	0
N#C[C@@H]1[C@H](c2ccccc2C2=CCCCC2)[C@@H](CO)N1C(=O)NC1CCCCC1	-1	nt	0
Cc1nn(-c2ccccn2)c(N)c1N=O	-2	nt	nt
COc1cc2c(cc1OC)C(C)N(C(=O)Cn1ncc3c1-c1cc(C)ccc1OC3)CC2 (centres undefined)	70*	-1	nt
O=C(C[C@H]1CC[C@H]2[C@@H](COC[C@@H](O)CN2C(=O)c2ccccc2F)O1)NCc1ccc(F)cc1	11	-32	0
C[C@@H]1CN([C@@H](C)CO)C(=O)c2cc(NC(=O)c3ccncc3)ccc2O[C@@H](C)CCCCO[C@@H]1CN(C)C(=O)NC1CCCCC1	-7	nt	0
Cc1cc(C)cc(N(C(=O)c2csnn2)C(C(=O)NC2CCCCC2)c2ccccn2)c1 (centres undefined)	1	9	nt
CC1(C(=O)NCc2ccccc2)Cc2c(-c3cccc(C(F)(F)F)c3)ccnc2O1 (centres undefined)	-1	-68	2
C[C@H]1CN([C@@H](C)CO)C(=O)c2cccc(NS(=O)(=O)c3ccc(Cl)cc3)c2O[C@@H]1CN(C)Cc1ccc(Cl)c(Cl)c1	2	12	0
COc1ccc(-c2ccc([C@@H]3[C@@H](CO)N(C(=O)NC4CCCC4)[C@H]3C#N)cc2)cc1	22*	45	0
CO[C@H]1CN(C)C(=O)c2cc(NC(=O)CC(F)(F)F)ccc2OC[C@@H](C)NC[C@H]1C	26*	nt	0
O=C(Nc1ccc(F)cc1)Nc1ccc(Cl)cn1	nt	27	nt
O=C(N[C@H]1CC[C@H](CCNS(=O)(=O)Cc2ccccc2)O[C@H]1CO)c1ccc2c(c1)OCO2	-2	3	1
CC(C)CC#Cc1cnc2c(c1)C(=O)N([C@H](C)CO)C[C@@H](C)[C@H](CN(C)C(=O)C1CCOCC1)O2	38*	15	1
O=C(NCC1CCCCC1)[C@@H]1[C@@H](CO)[C@@H]2Cn3c(cccc3=O)[C@H]1N2C(=O)c1cccnc1	nt	8	0
COc1cccc(OC)c1OCCN1CCC(C(=O)NC(c2ccc3c(c2)OCO3)c2ccccn2)CC1 (centres undefined)	-4	13	0
COc1ccc(Br)c2oc(SC)cc(=O)c12	82*	20	0
C[C@H](CO)N1C[C@H](C)[C@H](CN(C)S(=O)(=O)c2ccc(F)cc2)Oc2cc(C#Cc3ccncc3)ccc2S1(=O)=O	-8	-27	nt
O=C(C[C@@H]1CC[C@@H]2[C@H](COC[C@@H](O)CN2C(=O)Nc2cccc(Cl)c2)O1)NCC1CCCCC1	10	8	0
COc1ccccc1NC(=O)N[C@H]1CC[C@H](CCNS(=O)(=O)c2ccc(C)cc2)O[C@@H]1CO	-10	nt	1
C[C@@H]1CN([C@H](C)CO)C(=O)Cc2cc(NC(=O)CCCCCC(=O)Nc3ccccc3N)ccc2O[C@H]1CN(C)C(=O)Nc1ccc(C(F)(F)F)cc1	2	-11	nt
COCc1nc2ccccc2n1Cc1ccc(Br)cc1	nt	79*	nt
C[C@H](CO)N1C[C@H](C)[C@H](CN(C)Cc2ccccc2)Oc2ccc(NC(=O)Nc3ccc(C(F)(F)F)cc3)cc2C1=O	-2	-21	0
COc1cccc(-c2ccc([C@H]3[C@H]4CN(C(=O)c5ccc(F)cc5)CCCCN4[C@H]3CO)cc2)c1	11	50	1
SMILES	DENV2 CPE	C2C12 statin	E-sel inducer
O=C(Nc1ccc2c(c1)[C@@H]1C[C@@H](CC(=O)N3CCOCC3)O[C@@H](CO)[C@@H]1O2)c1ccc2c(c1)OCO2	2	-4	0
CO[C@@H]1CN(C)C(=O)c2cc(NS(=O)(=O)c3cccc(F)c3)ccc2OC[C@@H](C)N(Cc2cc(F)ccc2F)C[C@@H]1C	-11	30	0
CC(C)(C)OC(=O)NCc1ccc(CNC(=O)c2[nH]cnc2C(=O)NC2CCN(C(=O)OC(C)(C)C)CC2)cc1	nt	18	nt
COc1ccc2c3c([nH]c2c1)[C@H](CO)N(Cc1ccccn1)CC31CCN(C(C)=O)CC1	7	nt	0
O=C(N[C@@H]1CC[C@H](CCNC(=O)C2CCOCC2)O[C@H]1CO)c1ccncc1	-3	17	0
C[C@@H]1CN([C@H](C)CO)C(=O)Cc2cc(NC(=O)Nc3cccc4ccccc34)ccc2O[C@@H]1CN(C)C(=O)NC1CCCCC1	22*	-22	nt
CN1C(=O)N[C@@H]2c3ccccc3O[C@@]1(C)[C@@H]2COC(=O)c1ccc([N+](=O)[O-])cc1	38*	nt	nt
C[C@@H]1CN([C@H](C)CO)C(=O)Cc2cc(NC(=O)C3CCCCC3)ccc2O[C@H]1CN(C)C(=O)Nc1ccc2c(c1)OCO2	1	-9	-3
CO[C@H]1CN(C)C(=O)c2ccc(NS(=O)(=O)c3cccc(F)c3)cc2OC[C@@H](C)N(C(=O)Cc2cccnc2)C[C@@H]1C	11	-4	0
Cc1cc(=O)n2[nH]c(=O)c(N=Nc3ccccc3)c2[nH]1	nt	9	nt
CC(C)NC(=O)N(C)C[C@@H]1Oc2ccc(NC(=O)CCN3CCOCC3)cc2C(=O)N([C@H](C)CO)C[C@H]1C	-2	-2	65*
O=C(c1sc2cc([N+](=O)[O-])ccc2c1Cl)N1CCCCC1	nt	1	nt
COc1ccccc1C(=O)NNC(=O)Cc1ccccc1	8	-2	0
